# Results: ChEMBL document CHEMBL1140150, “Identification of a nonbasic, nitrile-containing cathepsin K inhibitor (MK-1256) that is efficacious in a monkey model of osteoporosis” (J Med Chem, 2008)
# Key:
# Cathepsin K = molecular target: T1, Cathepsin K (Oryctolagus cuniculus, UniProt P43236); assay: Inhibition of rabbit cathepsin K
# T1 sequence (P43236 whole entry): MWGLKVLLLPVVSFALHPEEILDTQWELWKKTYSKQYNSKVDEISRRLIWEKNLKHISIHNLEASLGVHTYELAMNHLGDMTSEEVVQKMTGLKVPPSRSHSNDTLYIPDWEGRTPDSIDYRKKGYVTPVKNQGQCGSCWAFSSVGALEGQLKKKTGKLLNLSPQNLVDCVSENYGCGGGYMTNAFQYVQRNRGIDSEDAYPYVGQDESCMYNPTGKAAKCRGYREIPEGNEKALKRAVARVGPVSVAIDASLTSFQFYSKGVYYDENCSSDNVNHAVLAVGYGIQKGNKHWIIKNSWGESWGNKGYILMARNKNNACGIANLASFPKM
# [1] = Inhibition of bone resorption in rabbit bone; format: functional, tissue-based, Oryctolagus cuniculus, Bone element
# [2] = Selectivity for rabbit cathepsin K over human cathepsin B
# How it was run: (§1)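 Counterscreens used human Cat B and Cat S. Selectivity is expressed against humanized rabbit Cat K.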
# [3] = Inhibition of humanized rabbit cathepsin K Tyr61Asp and Val157Leu mutant; design: species or system Homo sapiens
# [4] = Selectivity for rabbit cathepsin K over human cathepsin S; how it was run: as §1
# [5] = Bone resorption shift, ratio of IC50 for inhibition of bone resorption in rabbit bone to IC50 for rabbit cathepsin K; format: functional, Oryctolagus cuniculus
# How it was run: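 Bone resorption shift is the rabbit bone resorption IC50 divided by the rabbit Cat K IC50.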
# [6] = Protein binding in human plasma by ultracentrifugation; format: ADME, cell-free; conditions: read-out: PPB (converted)
# [7] = Protein binding in rabbit plasma by ultracentrifugation; format: ADME, cell-free, Oryctolagus cuniculus; conditions: read-out: PPB (converted)
# [8] = Protein binding in rat plasma by ultracentrifugation; format: ADME, cell-free; conditions: read-out: PPB (converted)
# [9] = Clearance in rhesus monkey at 1 mL/kg, po; format: ADME, organism-based, Macaca mulatta; conditions: in vivo
# How it was run: (§2)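 Oral suspensions were given to overnight-fasted animals in the morning, at 10 mL/kg in rats, 5 mL/kg in dogs and 1 mL/kg in monkeys. Intravenous dosing was 1 mL/kg in all species. Plasma was sampled at intervals and analyzed by LC-MS after protein precipitation with 1.5 volumes acetonitrile and centrifugation.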
# [10] = Oral bioavailability in rat at 10 mL/kg; format: ADME, organism-based; conditions: in vivo; how it was run: as §2
# [11] = Oral bioavailability in rhesus monkey at 1 mL/kg; format: ADME, organism-based, Macaca mulatta; conditions: in vivo; how it was run: as §2
# Rhesus monkey [12] = assay: Inhibition of bone resorption in ovariectomized monkey model of osteoporosis assessed as reduction of urinary-N-telopeptide fragment level at 1 mg/kg administered once daily; design: scale not given: the % may be the effect or the level left
# [13] = Tmax in ovariectomized monkey model of osteoporosis at 1 mg/kg, po qd for 1 week; format: ADME, organism-based, Macaca mulatta; design: dose 1 mg/kg, route oral; conditions: female, rhesus monkey, in vivo
# How it was run: (§3)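 Adult ovariectomized rhesus monkeys dosed orally once daily at 1 mpk for 1 week, dosing volume 1 mL/kg, fasted overnight before morning dosing. Plasma drug levels were taken on the final day of dosing and analyzed by LC-MS after protein precipitation with 1.5 volumes acetonitrile and centrifugation.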
# [14] = Clearance in dog at 5 mL/kg, po; format: ADME, organism-based, Canis lupus familiaris; conditions: in vivo; how it was run: as §2
# [15] = Half life in rat at 10 mL/kg, po; format: ADME, organism-based; conditions: in vivo; how it was run: as §2
# Rattus norvegicus [16] = assay: Volume of distribution in rat at 10 mL/kg, po; format: ADME, organism-based; conditions: in vivo; how it was run: as §2
# [17] = Half life in dog at 5 mL/kg, po; format: ADME, organism-based, Canis lupus familiaris; conditions: in vivo; how it was run: as §2
# [18] = Clearance in rat at 10 mL/kg, po; format: ADME, organism-based; conditions: in vivo; how it was run: as §2
# [19] = Selectivity for rabbit cathepsin K over human cathepsin Z
# [20] = Selectivity for rabbit cathepsin K over human cathepsin C
# [21] = Cmax in ovariectomized monkey model of osteoporosis at 1 mg/kg, po qd for 1 week; format: ADME, organism-based, Macaca mulatta; design: dose 1 mg/kg, route oral; conditions: female, rhesus monkey, in vivo; how it was run: as §3
# Rattus norvegicus [22] = assay: Metabolic stability in po dosed rat assessed as (1R,2R)-5,5-dichloro-N-(1-cyanocyclopropyl)-2-(4-(4-(methylsulfonyl)phenyl)-1H-pyrazol-3-yl)cyclohexanecarboxamide level after 96 hrs; format: ADME, organism-based; conditions: in vivo
# [23] = Metabolic stability in po dosed rat feces assessed as drug recovery after 96 hrs; format: ADME, organism-based; conditions: faeces, read-out: Stability
# How it was run: (§4)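 Radiolabeled compound was given orally to bile-cannulated rats. Radioactivity was recovered from bile, urine and feces over 96 h and expressed as percent of dosed radioactivity.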
# [24] = Selectivity for rabbit cathepsin K over human cathepsin F
# [25] = Metabolic stability in po dosed rat assessed as drug recovery after 96 hrs; format: ADME, organism-based; conditions: in vivo; how it was run: as §4
# Homo sapiens = species on record: Homo sapiens; assay: Inhibition of humanized rabbit cathepsin K Tyr61Asp and Val157Leu mutant in presence of 0.2 uM citrate buffer at 0.12 uM
# How it was run: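 Reversibility test: a 1:1 mixture of humanized rabbit Cat K and inhibitor (0.12 µM) was preincubated 15 min, then diluted 500-fold into substrate-containing buffer (0.2 µM citrate). Recovery of enzyme activity was followed over time against a control incubation, giving a recovery half-time.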
# [26] = Drug level in ovariectomized monkey model of osteoporosis at 1 mg/kg, po qd for 1 week measured after 24 hrs of last dose; format: ADME, organism-based, Macaca mulatta; design: dose 1 mg/kg, route oral; conditions: female, rhesus monkey, in vivo, read-out: Drug uptake; how it was run: as §3
# Rhesus monkey [27] = assay: Volume of distribution in rhesus monkey at 1 mL/kg, po; format: ADME, organism-based, Macaca mulatta; conditions: in vivo; how it was run: as §2
# Rhesus monkey [28] = assay: Inhibition of bone resorption in ovariectomized monkey model of osteoporosis assessed as reduction of urinary-N-telopeptide fragment level at 1 mg/kg, po qd for 1 week; format: functional, Macaca mulatta, Urine; design: scale not given: the % may be the effect or the level left
# How it was run: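 Adult ovariectomized rhesus monkeys given drug or vehicle orally once daily at 1 mpk for 1 week. Bone resorption was followed by urinary N-telopeptide (NTx) normalized to creatinine (nM/mM), and the value is the mean reduction versus vehicle-treated animals.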
# [29] = Selectivity for rabbit cathepsin K over human cathepsin H
# [30] = Metabolic stability in po dosed rat urine assessed as drug recovery after 96 hrs; format: ADME, organism-based; conditions: read-out: Stability; how it was run: as §4
# [31] = Oral bioavailability in dog at 5 mL/kg; format: ADME, organism-based, Canis lupus familiaris; conditions: in vivo; how it was run: as §2
# Canis familiaris = assay: Volume of distribution in dog at 5 mL/kg, po; format: ADME, organism-based, Canis lupus familiaris; conditions: in vivo; how it was run: as §2
# [32] = Selectivity for rabbit cathepsin K over human cathepsin V
# [33] = AUC in ovariectomized monkey model of osteoporosis at 1 mg/kg, po qd for 1 week; format: ADME, organism-based, Macaca mulatta; design: dose 1 mg/kg, route oral; conditions: female, rhesus monkey, in vivo; how it was run: as §3
# [34] = Inhibition of bone resorption in rhesus monkey bone; format: functional, tissue-based, Macaca mulatta, Bone element
# [35] = Half life in rhesus monkey at 1 mL/kg, po; format: ADME, organism-based, Macaca mulatta; conditions: in vivo; how it was run: as §2
# [36] = Metabolic stability in po dosed rat bile assessed as drug recovery after 96 hrs; format: ADME, organism-based; conditions: read-out: Stability; how it was run: as §4
smiles,measurement,setting,value
Cn1cc(-c2ccc(S(C)(=O)=O)cc2)c([C@@H]2CCC(F)(F)C[C@H]2C(=O)NC2(C#N)CC2)n1,IC50,Cathepsin K,4.5 nM
same,IC50,[1],35 nM
same,Selectivity ratio,[2],4400
same,IC50,[3],0.81 nM
same,Selectivity ratio,[4],1200
same,Ratio IC50,[5],8
CSc1ccc(-c2cn(C)nc2[C@@H]2CCC(F)(F)C[C@H]2C(=O)NCC#N)cc1 (racemic),IC50,Cathepsin K,0.41 nM
same,IC50,[1],41 nM
same,Selectivity ratio,[2],9500
same,IC50,[3],0.37 nM
same,Selectivity ratio,[4],490
same,Ratio IC50,[5],100
CSc1ccc(-c2ccccc2[C@@H]2CCC(F)(F)C[C@H]2C(=O)NCC#N)cc1,fraction unbound,[6],0.15
same,IC50,[1],16 nM
same,Selectivity ratio,[2],> 36000
same,IC50,[3],0.28 nM
same,Selectivity ratio,[4],940
same,Ratio IC50,[5],53
same,fraction unbound,[7],0.15
same,fraction unbound,[8],0.15
CS(=O)(=O)c1ccc(-c2cn(CC(F)(F)F)nc2[C@@H]2CCC(Cl)(Cl)C[C@H]2C(=O)NC2(C#N)CC2)cc1,CL/F,[9],5 mL/min/kg
same,bioavailability,[10],105%
same,bioavailability,[11],104%
same,Activity,Rhesus monkey [12],76%
same,Tmax,[13],4 h
same,CL/F,[14],1.4 mL/min/kg
same,half-life,[15],4.4 h
same,Vdss,Rattus norvegicus [16],2.8 L/kg
same,half-life,[17],34 h
same,CL/F,[18],7.8 mL/min/kg
same,Selectivity ratio,[19],1700
same,Selectivity ratio,[20],6000
same,IC50,Cathepsin K,6.1 nM
same,Cmax,[21],400 nM
same,Activity,Rattus norvegicus [22],0.1%
same,dose excreted at 96 h,[23],58%
same,Selectivity ratio,[24],110
same,IC50,[1],50 nM
same,dose excreted at 96 h,[25],92%
same,inhibition,Homo sapiens,> 99%
same,Selectivity ratio,[2],> 16000
same,concentration at 24 h,[26],80 nM
same,Vdss,Rhesus monkey [27],3.4 L/kg
same,Activity,Rhesus monkey [28],72%
same,Selectivity ratio,[29],> 140000
same,dose excreted at 96 h,[30],18%
same,IC50,[3],0.62 nM
same,Selectivity ratio,[4],4300
same,bioavailability,[31],60%
same,Ratio IC50,[5],8
same,Vdss,Canis familiaris,2.1 L/kg
same,Selectivity ratio,[32],1100
same,AUC at 168 h,[33],4.2 µM·h
same,IC50,[34],2 nM
same,half-life,[35],13 h
same,dose excreted at 96 h,[36],16%
CS(=O)(=O)c1ccc(-c2c[nH]nc2[C@@H]2CCC(F)(F)C[C@H]2C(=O)NC2(C#N)CC2)cc1,IC50,Cathepsin K,18.6 nM
same,IC50,[1],120 nM
same,Selectivity ratio,[2],2900
same,IC50,[3],1.8 nM
same,Selectivity ratio,[4],2300
same,Ratio IC50,[5],7
CS(=O)(=O)c1ccc(-c2cn(CC(F)(F)F)nc2[C@@H]2CCC(F)(F)C[C@H]2C(=O)NC2(C#N)CC2)cc1,bioavailability,[10],25%
same,CL/F,[14],1.8 mL/min/kg
same,half-life,[15],4.4 h
same,Vdss,Rattus norvegicus [16],3.2 L/kg
same,half-life,[17],7.8 h
same,CL/F,[18],14 mL/min/kg
same,Selectivity ratio,[19],1700
same,Selectivity ratio,[20],6000
same,IC50,Cathepsin K,9.3 nM
same,Selectivity ratio,[24],110
same,IC50,[1],51 nM
same,Selectivity ratio,[2],> 14000
same,Selectivity ratio,[29],> 140000
same,IC50,[3],0.69 nM
same,Selectivity ratio,[4],7100
same,bioavailability,[31],31%
same,Ratio IC50,[5],6
same,Vdss,Canis familiaris,1.2 L/kg
same,Selectivity ratio,[32],1100
